Screening data from PubChem BioAssay.
A selection: hits, their analogues and other compounds. The true share with any hit is near 1.5%.
HDAC3 inhib = HDAC3 deacetylase inhibitors, primary screen, biochemical, fluorescence, cell-free homogeneous; Histone deacetylase 3 (Homo sapiens), O15379; recombinant HDAC3, fluorogenic peptide/trypsin coupled; inhibition, % at 8.3 µM; 320,000 tested, 0.15% active; AID 2718, 2010; in the data active means inhibition above about 26%, passing the limit was not always enough
Arrestin-AP2 inh = inhibitors of beta-arrestin/AP2 binding, primary screen, biochemical, GPCR trafficking, flow cytometry | beta-arrestin 1 C-terminal peptide binding to AP2 beta2-adaptin appendage (human) | FITC-arrestin peptide / GST-AP2 beads; AP2 beta2 appendage carries R879A mutation | inhibition, % at 10 µM | 340,000 tested, 0.31% active;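 active means inhibition above a set limit, near 3 SD of compounds lacking own fluorescence, cut at about 54% in these data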;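 further: plate controls were DMSO wells for no effect and 5 µM unlabelled arrestin peptide for full effect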
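System: GST-AP2 R879A glutathione beads; medium: PBS, Tween 20 0.05%, BSA 0.1%; reagent: fluorescein-tagged arrestin peptide at 50 nM final; schedule: pre-incubation 12 min, peptide binding 1 h, room temperature; detection: flow cytometry, FL1 (488/535 nm); read-out: inhibition as reduced fluorescein signal on beads, percent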
DSG3 Ab inh = inhibitors of pemphigus antibody binding to DSG3, primary screen, biochemical, bead-based, flow cytometry, scFv-GFP | Desmoglein-3 (Homo sapiens), P32926 | DSG3-coupled beads, scFv-anti-DSG3-GFP binding; active compounds read low | binding (percent of control), % at 10 µM | 310,000 tested, 0.48% active | AID 588358, 2011;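 active means binding more than 3 SD below its plate's average and above zero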;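 further: hits lower antibody fragment binding to DSG3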
T cell HTS = modulators of CD8 T cell-vesicle binding, primary screen, mouse 2C CD8+ T cells, flow cytometry; 330,000 tested, 0.068% active; 2C CD8+ T cell-vesicle binding; active compounds read low; response (vesicle binding), % at 7 µM;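 active means response, share of CD8 T cells binding vesicles, and their 90th percentile fluorescence all below set limits, cut at about 80% in these data, passing the limit was not always enough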;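 further: values below 100% mean blocked vesicle binding to the CD8+ T cells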
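incubation = binding step 1.5 h, 37 °C, antibody labelling 20 min, ice | test system = 2C mouse CD8+ T cells | read-out basis = percent CD8+ FL2 mean versus row control | controls = Peptide-free naked vesicles (low) and QL9 vesicles with 0.7% DMSO vehicle (high) | detection = flow cytometry of vesicle-bound cells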
LANA-H2A inh = blockers of LANA interaction with H2A/H2B – biochemical, FP readout, HTS, primary screen | inhibition, % (test concentration not listed) | Protein LANA1 (Human herpesvirus 8 type P (isolate GK18)), Q9QR71 | 320,000 tested, 0.6% active | cell-free LANA-H2A/H2B peptide, fluorescence polarization; in the data active means inhibition mostly above about 10%, no sharp cut-off; inactive means mostly below about 6.7%
Arr AP2 CP1 = inhibitors of arrestin peptide binding to AP2, confirmation, biochemical, cherry pick 1, flow cytometry beads; shares compounds with Arrestin-AP2 inh; GST-AP2 beads, FITC arrestin peptide binding; GST-fused beta2-adaptin appendage, R879A mutant; inhibition, % at 10 µM; 1,300 tested, 2% active;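 active means inhibition above a set limit, roughly 3 SD of non-fluorescent compound noise, cut at about 38% in these data; inactive means inhibition at or below that limit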;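 further: loss of bead fluorescence from 50 nM FITC arrestin peptide bound to appendage; 0% = negative control wells and 100% = excess unlabelled arrestin peptide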
GST-FITC bead = GST-fluorescein capture on glutathione beads, confirmation, artefact control for arrestin-AP2 inhibitor project, biochemical, cherry pick 1, flow cytometry; inhibition, % at 10 µM; 1,300 tested, 2% active; GST-fluorescein binding to GSH beads, fluorescence, counter-screen; AID 588338, 2011; shares compounds with Arrestin-AP2 inh;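 active means inhibition above 50%, about 3 SD of the inhibition seen with non-fluorescent compounds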;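 further: fluorescein maleimide labelled GST captured on 4 micron glutathione beads; higher means more loss of bead fluorescence from quenching or blocked binding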
Starred values were filed as active, the others as inactive; ? = inconclusive; . = no result given.

SMILES	HDAC3 inhib	Arrestin-AP2 inh	DSG3 Ab inh	T cell HTS	LANA-H2A inh	Arr AP2 CP1	GST-FITC bead
CC(C)=CCCC(C)CN1CCC(n2nccc2NC(=O)c2cccnc2)CC1 (stereo not drawn)	2	60*	103	462	3	-10	-5
Cc1cc(C)cc(OCC(=O)Nc2ccc(N3CCN(C(=O)c4ccco4)CC3)cc2)c1	1	-12	98	.	-5	.	.
CC(=O)Nc1ccc(C(=O)NC2CCCC2)cc1	-3	14	73	106	-1	.	.
CNc1snc(C)c1C(=O)OC(C)C(=O)NCc1ccccc1 (stereo not drawn)	.	-3	112	.	.	.	.
N#Cc1cccc(-n2nnnc2-c2ccc3c(c2)OCO3)c1	-2	70*	53	298	3	-7	-10
CCOc1ccc(-n2cc(C(=O)N3CCC(C)CC3)c3cc(OC)c(OC)cc3c2=O)cc1	5	56*	88	659	-3	-15	-14
Cc1ccccc1NC(=O)Nc1cnccn1	-5	15	100	357	1	6	-6
Cc1c(NS(=O)(=O)c2cccc(C(=O)NCc3ccc(Cl)cc3)c2)c(=O)n(-c2ccccc2)n1C	1	14	106	218	-3	.	.
CCn1cc(C(=O)N[C@H](C(=O)O)C(C)C)c(=O)c2cc3c(cc21)OCO3	8	-11	100	222	-1	.	.
CCCN(CC(=O)Nc1ccccc1C)C(=O)c1ccc(N2CCCCCC2)c([N+](=O)[O-])c1	12	-15	105	131	0	.	.
CN(C)c1oc(COc2ccc(F)cc2)nc1C#N	-1	55*	101	282	0	0	4
CC(=O)NCCc1nc2cc(NC(=O)c3ccc([N+](=O)[O-])cc3)ccc2n1C	-1	0	115	239	0	.	.
CCCCN(Cc1nc2ccccc2c(=O)[nH]1)C(=O)c1nn(C)c(=O)c2ccccc12	.	5	101	.	.	.	.
COC(=O)c1cc(OC)nc(OC)c1	-1	-3	.	166	25*	.	.
Cn1c(SCC(=O)NCC2CCCO2)nnc1-c1ccc(Cl)cc1 (stereo not drawn)	2	-4	.	310	3	.	.
CC(C)CN(C(=O)c1ccc(S(=O)(=O)N2CCCCC2)cc1)C1CCS(=O)(=O)C1 (stereo not drawn)	.	-7	102	.	.	.	.
CCCCNC(=O)c1cn(CC)c2ccc(S(=O)(=O)N3CCCC3)cc2c1=O	1	9	105	543	1	.	.
Cc1cc(Cl)ccc1N(CC(=O)NCc1ccc2c(c1)OCO2)S(C)(=O)=O	?	60*	.	686	-2	11	-3
CCN(CC(=O)Nc1ccc(NC(C)=O)cc1)C(=O)CCCSc1nc2ccccc2[nH]1	1	66*	101	334	1	-16	1
CCNC(=O)/C(C#N)=C/c1c(N2CCN(Cc3ccc4c(c3)OCO4)CC2)nc2c(C)cccn2c1=O	0	57*	107	266	4	4	-7
COc1cc(C2Nc3cccc4cccc(c34)N2)cc(OC)c1O	2	56*	100	281	-3	17	9
CCCCn1c(=N)n(CCOc2ccc(C)cc2)c2ccccc21	3	73*	138	185	-1	-4	-3
O=C(CCNC(=O)C1CCN(S(=O)(=O)c2ccccc2)CC1)NCc1ccc(Cl)cc1	0	63*	102	558	3	22	-12
CC(=O)c1c(OC(=O)c2ccco2)c2ccccc2n1C	13	63*	96	162	-2	-2	6
